Sampled rows, rich in hits. Any-hit rate of the full collection: about 2.6%.
MITF act: MITF TRPM1 promoter activation in melanoma cells. SK-MEL-5 TRPM1-promoter luciferase, 24 h; % of positive control, neutral wells = 0. activation, % at 12.5 µM. 0.75% of 300,000 active. AID 588334;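 active means mean activation of at least 80% with every replicate also reaching 80%; inconclusive means mean reaches 80% but some replicate falls short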;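 further: 0% = neutral control wells and 100% = parthenolide positive control wells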
Vif imaging: blocks HIV Vif function; HEK293T cells, Vif self-association by quenched fluorescence, imaging, 24 h; inhibition, % at 7.49 µM; 0.35% of 340,000 active; in the data active means inhibition above about 50%, passing the limit was not always enough; inconclusive means no clear call, values can overlap the other calls; inactive means below about 31%
Xi reactivation: X-chromosome reactivation activator; XiGFP mouse fibroblasts, % GFP-positive cells imaging, 3 d; cells co-treated with 5-aza-dC sensitizer; scaled so ellipticine positive control = 100%; activation, % at 7.58 µM; 0.055% of 360,000 active;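 active means mean normalized replicate activation at least 10% and every replicate at or above 10%; inconclusive means only one of the two criteria met; inactive means mean below 10% and not all replicates reach 10%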;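 further: 0% = median of on-plate neutral control wells and 100% = ellipticine 6 µM median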
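Material: XiGFP fibroblasts, SV40-immortalized. Buffer or medium: DMEM plus 5-aza-dC sensitizer. Compound: single concentration per compound, delivered by pin transfer. Times: 3 days compound exposure. Controls: ellipticine 6 µM.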
esBAF inh: inhibitors of esBAF chromatin remodeling in mouse ES cells | reporter increase, % at 12.5 µM | AID 602393 | Bmi1-luciferase knock-in reporter, 24 h; 100% = twice the neutral-well signal | 2% of 350,000 active; in the data active means activation above about 40%; inconclusive means no clear call, values can overlap the other calls;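 further: 0% = median of the plate's neutral control wells and 100% = double that signal; a rise in the Bmi1 reporter signal indicates esBAF inhibition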
Wnt bcat act: Wnt/beta-catenin pathway activation. activation, % at 9.35 µM. Wnt/beta-catenin reporter cell assay, activator, plate reader. 1.2% of 300,000 active; in the data active means activation above about 30%, passing the limit was not always enough; inconclusive means no clear call, values can overlap the other calls;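 further: 0% = neutral control wells and 100% = positive control wells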
* hit, by the source's call; ? = inconclusive; / = no result given.

SMILES | MITF act | Vif imaging | Xi reactivation | esBAF inh | Wnt bcat act
COc1ccccc1C1C(C#N)=C(N)N(N(C)C)C2=C1C(=O)CC(C)(C)C2 (configuration not stated) | -3.6 | 2.0 | 0.1 | -0.8 | 40.3*
Oc1ccc(Br)cc1-c1cc(-c2ccccc2Cl)[nH]n1 | 2.8 | -2.4 | 0.1 | / | 23.5
COCC(=O)n1nc(-c2ccc(C)cc2)nc1NCc1ccc(F)cc1 | 47.6 | -4.8 | 0.4 | / | 6.3
CCc1nnc(NC(=O)CSc2ccc(-c3nc4ccccc4[nH]3)cn2)s1 | 87.1* | -0.3 | / | ? | /
COc1ccc(CN2CC3(CCN(C(=O)C4CCC4)CC3)c3c(n(C)c4cc(OC)ccc34)[C@H]2CO)cc1 | / | / | 0.1 | / | /
O=C(/C=C/c1ccccc1Cl)Nc1cccc(O)c1 | 53.7 | -13.1 | 0.1 | / | 54.2*
CN1C(=O)c2cc(NC(=O)Nc3cccc(Cl)c3)ccc2OC[C@H]2O[C@@H](CC(=O)O)CC[C@H]21 | / | / | 0.5 | -1.7 | /
COc1ccc(NC(=O)N2CCCC(c3nc(-c4ccc(OC)cc4)no3)C2)cc1 (configuration not stated) | 2.4 | 16.0 | 0.4 | 21.3 | 20.2
COCc1ccc(-c2c(-c3ccc(OC)cc3)oc(=O)c3cc(OC)c(OC)cc23)cc1 | 110.9* | -1.6 | -0.1 | ? | 27.7
COc1ccc(NC(=O)N(C)C[C@@H]2Oc3ccc(N(C)C)cc3CC(=O)N([C@H](C)CO)C[C@H]2C)cc1 | / | / | 0.0 | -1.5 | /
CCc1ccccc1NC(=O)NC1CCCCC1 | -6.7 | / | / | -7.2 | /
CC(C)NC(=O)c1ccc(-c2ccccc2C(F)(F)F)o1 | 75.8 | -1.4 | / | 47.2* | /
CC1(C)Cc2nc3sc(C(N)=O)c(N)c3cc2CO1 | 37.5 | 3.9 | 0.1 | 28.9 | 3.8
CC=Cc1ccc2n(c1=O)C[C@@H]1[C@@H](CO)[C@H](C(=O)NC3CCC3)N(C(=O)C3CC3)[C@H]21 (mixture of isomers) | / | / | 0.0 | / | /
Cc1cc(/C=C2/C(=O)N(C)C(=S)N2C)c(C)n1C1CC1 | 68.2 | 9.1 | 0.1 | 10.2 | -0.7
COc1ccc2c3c([nH]c2c1)[C@H](CO)NCC31CN(S(=O)(=O)c2ccccc2)C1 | / | / | 0.2 | / | /
C[C@@H]1CCCCO[C@H](CN(C)C(=O)Nc2ccc3c(c2)OCO3)[C@H](C)CN([C@@H](C)CO)C(=O)c2cc(NC(=O)CCCN(C)C)ccc2O1 | / | / | 0.2 | -0.4 | /
O=C(NC(=S)Nc1ccccc1N1CCCCC1)c1ccco1 | 0.6 | -4.8 | -0.3 | -4.1 | -1.9
CCOC(=O)c1cc(OC(=O)c2ccccc2OC)n(-c2ccccc2)n1 | -3.9 | 77.6* | / | 0.0 | /
Clc1ccc(/C=N/NC(=Nc2ccccc2)c2ccccn2)c(Cl)c1 | 13.6 | 3.1 | / | -13.2 | /
CC(=O)Nc1ccc(NC(=O)/C(Cl)=C/c2ccccc2)cc1 | 111.5* | 4.8 | / | 53.1* | -1.2
COCc1nnc(NC(=O)c2sc3ccccc3c2Cl)s1 | / | 4.9 | / | 50.8* | ?
Cc1cc(C)nc(SCc2csc(-c3ccccc3)n2)n1 | 113.2* | -2.9 | / | / | /
C/C(=C\c1ccccc1)C(=O)Nc1nccs1 | 78.0 | 8.6 | 0.0 | ? | 52.3*
COc1ccc(-c2nnc(SCc3ccccc3)n2N)cc1 | 87.5* | -2.6 | / | / | 22.9
SMILES | MITF act | Vif imaging | Xi reactivation | esBAF inh | Wnt bcat act
Cc1cc2c(cc1C)C(=O)CCC2 | / | -0.4 | 0.0 | -0.8 | 0.9
O=C(Nc1ccccc1)c1ccc(-c2ccccc2C(F)(F)F)o1 | 79.5 | -1.7 | 0.9 | 52.2* | 29.3
O=C(O)c1ccccc1NN=Cc1ccccc1 | 39.9 | -2.0 | 0.0 | / | 61.0*
N/C(=N\OC(=O)COc1ccc(Cl)cc1)c1cccnc1 | 0.9 | -1.8 | 0.1 | / | 4.7
CCCNC(=O)C[C@H]1CC[C@H]2[C@H](COc3ccc(NC(=O)Nc4cccc(C)c4)cc3C(=O)N2C)O1 | / | / | 0.0 | 1.4 | /
O=C(Nc1ccc2c(c1)OCO2)N[C@@H]1CC[C@@H](CCNC(=O)C2CCCCC2)O[C@@H]1CO | / | / | 0.0 | 5.9 | /
Cc1ccc(-c2cc(-c3ccccc3Cl)[nH]n2)c(O)c1 | 70.8 | -3.3 | / | 51.7* | 29.9
COc1ccc(C2=Nc3ccccc3OC2)cc1 | 64.4 | / | / | 64.1* | 21.2
CCOc1ccc2oc(C(=O)NNC(=O)c3ccccc3O)c(C)c2c1 | 4.9 | 0.4 | 0.1 | 48.1* | -3.7
CCOC(=O)C1(Cc2ccccc2)CCN(Cc2cnn(C(C)C)c2)CC1 | -4.1 | 6.2 | 0.1 | 8.1 | -2.3
CCOc1ccc2nc(NC(=O)CSc3ccc(Cl)cc3)sc2c1 | 19.2 | 5.6 | / | / | 5.3
